Article PMC10374283 (Journal of medicinal chemistry, 2023)
“Also recorded” adds a separate entry of the source.

What was measured:
SARS-CoV-2 Nsp14 [1] = target: T1, SARS-CoV-2 Nsp14 (Severe acute respiratory syndrome coronavirus 2, UniProt P0DTD1); test: biochemical; type: biochemical
Nsp14 = Nsp14 (Severe acute respiratory syndrome coronavirus 2, UniProt P0DTD1); test: Assessment of covalent binding to Nsp14 by LC-MS; set-up: species or system SARS-CoV-2
Outline: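 SARS-CoV-2 Nsp14 was E. coli-expressed with a His6-SUMO tag and purified after SUMO removal. Protein was incubated with a 20-fold molar excess of test compound for 2 h at room temperature (20 °C), then diluted in 0.1% formic acid. Separation used HPLC with a 5–95% acetonitrile/water gradient, followed by ESI time-of-flight mass spectrometry.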

SARS-CoV-2 = test: Antiviral activity versus cell toxicity; type: cell-based
[2] = Colloidal aggregation by dynamic light scattering; type: physicochemical; details: for colloid-like particle formation by DLS: 50 mM KPi pH 7.0, 1% DMSO; for CAC relative to Nsp14 IC50: DLS CAC divided by Nsp14 IC50
SARS-CoV-2 Nsp14 [3] = target: T1, SARS-CoV-2 Nsp14; test: Mechanism of action: IC50 at varying SAM and RNA concentrations; type: biochemical; details: varying SAM or RNA concentration
[4] = system: malate dehydrogenase (MDH); test: Aggregation counter-screen, malate dehydrogenase inhibition; type: biochemical; details: for inhibition of MDH: absence of detergent; for inhibition of MDH with detergent: with 0.01% Triton X-100
AmpC β-lactamase (AmpC) = AmpC β-lactamase (AmpC) (Escherichia coli, UniProt P00811); type: biochemical; details: for inhibition of AmpC: absence of detergent; for inhibition of AmpC with detergent: with 0.01% Triton X-100
AmpC β-lactamase (AmpC), sequence (P00811 20-377): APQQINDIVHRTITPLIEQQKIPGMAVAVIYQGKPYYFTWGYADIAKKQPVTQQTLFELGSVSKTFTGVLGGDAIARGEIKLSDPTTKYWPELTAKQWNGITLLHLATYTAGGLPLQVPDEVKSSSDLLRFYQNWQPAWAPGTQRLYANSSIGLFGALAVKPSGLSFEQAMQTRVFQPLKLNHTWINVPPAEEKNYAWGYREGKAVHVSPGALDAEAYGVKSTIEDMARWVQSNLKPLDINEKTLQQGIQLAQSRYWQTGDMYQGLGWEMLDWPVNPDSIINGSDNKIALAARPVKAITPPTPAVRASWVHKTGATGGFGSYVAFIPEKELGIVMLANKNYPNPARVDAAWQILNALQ

SARS-CoV-2 Nsp14 [5] = target: T1, SARS-CoV-2 Nsp14; type: biochemical; details: preincubated at 10-fold IC50 for 1 h, diluted 100-fold
[6] = system: panel of 30 human SAM-dependent MTases; test: Selectivity panel of 30 human SAM-dependent protein and RNA MTases; type: biochemical; details: compounds at 10 μM, 30 human MTases
MDH or AmpC = test: Aggregation counter-screen, enzyme not specified per compound; type: biochemical; details: for inhibition of MDH or AmpC: absence of detergent; for inhibition of MDH or AmpC with detergent: with 0.01% of detergent

## CCC(=O)NCCC(=O)N1CCC(C2C(=O)Nc3cc(Cl)ccc32)CC1 (centres unmarked) [ZD160–68, N-(3-(4-(6-Chloro-2-oxoindolin-3-yl)piperidin-1-yl)-3-oxopropyl)-propionamide]
SARS-CoV-2 Nsp14 [1]
  Nsp14 enzymatic inhibition (in words): inactive; also recorded: no enzymatic inhibition

## C=CC(=O)N(C)c1ccc(C(=O)Nc2ccc(-c3cn4ccsc4n3)cc2)cc1 [acryl41]
Nsp14
  covalent adduct formation with Nsp14 by mass spectrometry: did not form a measurable adduct by mass spectrometry

## C=CC(=O)NC[C@H](OC)C(=O)N1CCC(C2C(=O)Nc3cc(Cl)ccc32)CC1 (stereo partly drawn) [acryl42_10, N-((2S)-3-(4-(6-Chloro-2-oxoindolin-3-yl)piperidin-1-yl)-2-methoxy-3-oxopropyl)acrylamide]
SARS-CoV-2 Nsp14 [1]
  IC50: 7 µM
SARS-CoV-2 Nsp14 [1]; relative to parent acryl42
  fold more potent than acryl42: 4.5 fold
SARS-CoV-2
  antiviral activity versus cell toxicity: for none of them could we distinguish anti-viral activity from cell toxicity

## Cc1nc2ncc(-c3c[nH]nn3)cc2[nH]1 [‘0222, 2-Methyl-6-(1H-1,2,3-triazol-4-yl)-1H-imidazo[4,5-b]pyridine]
[2]
  colloid-like particle formation by DLS: CACs at relevant concentrations

## Oc1ccccc1-c1ncnc2[nH]ccc12 [‘0683, 2-(7H-Pyrrolo[2,3-d]pyrimidin-4-yl)phenolv]
SARS-CoV-2 Nsp14 [1]; from Nsp14 IC50
  ligand efficiency (LE): 0.42 kcal/heavy atom
SARS-CoV-2 Nsp14 [3]
  pattern of inhibition versus SAM and RNA: competitive and presumably reversible inhibitor of both SAM and RNA binding
[4]
  inhibition of MDH: both MDH and AmpC
AmpC β-lactamase (AmpC)
  inhibition of AmpC: both MDH and AmpC
SARS-CoV-2
  antiviral activity versus cell toxicity: for none of them could we distinguish anti-viral activity from cell toxicity

## C=C(Cl)COC(=O)c1cnc2[nH]ccc2c1 [‘0741, 2-Chloroallyl 1H-pyrrolo[2,3-b]pyridine-5-carboxylate]
[4]
  inhibition of MDH: inhibited MDH
  inhibition of MDH with detergent: this effect was smaller

## CN(C)c1cncc(NC(=O)c2ccc(C=O)cc2O)c1 [‘1889, N-(5-(Dimethylamino)pyridin-3-yl)-4-formyl-2-hydroxybenza-mide]
[2]
  CAC relative to Nsp14 IC50: CAC five-fold higher than its Nsp14 IC50
[4]
  inhibition of MDH: did not inhibit either counter-screening enzyme under any measured condition
AmpC β-lactamase (AmpC)
  inhibition of AmpC: did not inhibit either counter-screening enzyme under any measured condition

## N#Cc1ccc(NC(=O)c2cc(C=O)n3c2CCCC3)c2cc(O)ccc12 [‘1911, N-(4-Cyano-7-hydroxynaphthalen-1-yl)-3-formyl-5,6,7,8-tetra-hydroindolizine-1-carboxamide]
SARS-CoV-2 Nsp14 [5]
  reversibility of Nsp14 inhibition by jump/rapid dilution: little residual inhibition when diluted below its IC50
Nsp14
  covalent adduct formation with Nsp14 by mass spectrometry: did not increase the molecular mass of Nsp14
[2]
  colloid-like particle formation by DLS: did form colloid-like particles by DLS at a relevant concentration
[4]
  inhibition of MDH: did inhibit AmpC and MDH in the absence of Triton
  inhibition of MDH with detergent: this inhibition disappeared
AmpC β-lactamase (AmpC)
  inhibition of AmpC: did inhibit AmpC and MDH in the absence of Triton
  inhibition of AmpC with detergent: this inhibition disappeared
[6]
  inhibition of panel enzymes (>50% criterion): inhibiting only two histone MTases; also recorded: only hit two very closely related MTases
SARS-CoV-2
  antiviral activity versus cell toxicity: for none of them could we distinguish anti-viral activity from cell toxicity

## O=C(COC(=O)c1cc(-c2ccoc2)n[nH]1)Nc1ccc(Br)cc1 [‘1988, 2-((4-Bromophenyl)amino)-2-oxoethyl 3-(Furan-3-yl)-1H-pyra-zole-5-carboxylate]
SARS-CoV-2 Nsp14 [1]
  IC50: 6 µM
SARS-CoV-2 Nsp14 [5]
  reversibility of Nsp14 inhibition by jump/rapid dilution: noncovalent inhibitor
SARS-CoV-2 Nsp14 [3]
  pattern of inhibition versus SAM and RNA: SAM- and RNA-competitive pattern of inhibition
[2]
  colloid-like particle formation by DLS: formed colloid-like particles by DLS
  CAC relative to Nsp14 IC50: 10 fold
[4]
  inhibition of MDH: inhibition of MDH was in a relevant range
  inhibition of MDH with detergent: inhibition of both enzymes disappeared
AmpC β-lactamase (AmpC)
  inhibition of AmpC with detergent: inhibition of both enzymes disappeared
[6]
  inhibition of panel enzymes (>50% criterion): inhibiting nine enzymes more than 50%
SARS-CoV-2
  antiviral activity versus cell toxicity: for none of them could we distinguish anti-viral activity from cell toxicity

## Cc1c(C(=O)/C=C/c2ccc(O)c([N+](=O)[O-])c2)c(C#N)c2n1CCC2 [‘4824, (E)-6-(3-(4-Hydroxy-3-nitrophenyl)acryloyl)-5-methyl-2,3-dihydro-1H-pyrrolizine-7-carbonitrile]
SARS-CoV-2 Nsp14 [5]
  reversibility of Nsp14 inhibition by jump/rapid dilution: inhibition by ‘4824 is not due to the nitrile electrophile
SARS-CoV-2 Nsp14 [3]
  pattern of inhibition versus SAM and RNA: SAM- and RNA-competitive pattern of inhibition
[2]
  colloid-like particle formation by DLS: did not form detectable particles by DLS
[4]
  inhibition of MDH: did inhibit the counter-screening enzymes MDH and AmpC at relevant concentrations
  inhibition of MDH with detergent: inhibition was largely or entirely eliminated
AmpC β-lactamase (AmpC)
  inhibition of AmpC: did inhibit the counter-screening enzymes MDH and AmpC at relevant concentrations
  inhibition of AmpC with detergent: inhibition was largely or entirely eliminated
[6]
  inhibition of panel enzymes (>50% criterion): no inhibition greater than 50% for any enzyme in the panel; also recorded: Nsp14-selective

## Cc1cc(C(=O)Nc2cccc(N3CCNC3=O)c2C)sc1C=O [‘4975, 5-Formyl-4-methyl-N-(2-methyl-3-(2-oxoimidazolidin-1-yl)-phenyl)thiophene-2-carboxamide]
SARS-CoV-2
  antiviral activity versus cell toxicity: for none of them could we distinguish anti-viral activity from cell toxicity

## CC(C)SCn1cnc2cnn(C)c2c1=O [‘5604, 6-((Isopropylthio)methyl)-1-methyl-1H-pyrazolo[4,3-d]-pyrimidin-7(6H)-One]
[2]
  colloid-like particle formation by DLS: CACs at relevant concentrations
[4]
  inhibition of MDH: inhibited MDH

## O=C(NC1CSC1)c1ncnn2cccc12 [‘5763, N-(Thietan-3-yl)pyrrolo[2,1-f][1,2,4]triazine-4-carboxamide]
[2]
  colloid-like particle formation by DLS: CACs at relevant concentrations

## Cn1ncc(N)c1-c1cc2ccccc2[nH]1 [‘6066, 5-(1H-Indol-2-yl)-1-methyl-1H-pyrazol-4-amine]
[2]
  colloid-like particle formation by DLS: CACs at relevant concentrations

## N#Cc1c(C(=O)NCc2ccc(O)c([N+](=O)[O-])c2)[nH]c2ccccc12 [‘6943, 3-Cyano-N-(4-hydroxy-3-nitrobenzyl)-1H-indole-2-carboxamide]
[2]
  colloid-like particle formation by DLS: did form colloid-like particles by DLS
MDH or AmpC
  inhibition of MDH or AmpC: inhibited MDH or AmpC at relevant concentrations
  inhibition of MDH or AmpC with detergent: inhibition was largely eliminated

## Cn1c(C(=O)NCc2ccc(O)c([N+](=O)[O-])c2)c(Br)c2ccccc21 [‘6947, 3-Bromo-N-(4-hydroxy-3-nitrobenzyl)-1-methyl-1H-indole-2-carboxamide]
[2]
  colloid-like particle formation by DLS: did form colloid-like particles by DLS
MDH or AmpC
  inhibition of MDH or AmpC: inhibited MDH or AmpC at relevant concentrations
  inhibition of MDH or AmpC with detergent: inhibition was largely eliminated

## Cc1c(C(=O)/C=C/c2cc(Br)c(O)cc2F)c(C#N)c2n1CCC2 [‘6953, (E)-6-(3-(5-Bromo-2-fluoro-4-hydroxyphenyl)acryloyl)-5-methyl-2,3-dihydro-1H-pyrrolizine-7-carbonitrile]
[2]
  colloid-like particle formation by DLS: did form colloid-like particles by DLS
MDH or AmpC
  inhibition of MDH or AmpC: inhibited MDH or AmpC at relevant concentrations
  inhibition of MDH or AmpC with detergent: inhibition was largely eliminated

## Cn1c(=O)[nH]c2ncc(-c3cccc(C(=O)Nc4cccc(C#N)c4)c3)cc21 [‘9213, N-(3-Cyanophenyl)-3-(1-methyl-2-oxo-2,3-dihydro-1H-imidazo-[4,5-b]pyridin-6-yl)benzamide]
SARS-CoV-2 Nsp14 [1]; tested at 30 and 50 μM
  enzyme inhibition at 30 and 50 μM: more than 50%
[2]
  colloid-like particle formation by DLS: did form colloid-like particles by DLS
